Measurements reported in ChEMBL document CHEMBL4425120, “N1-Azinylsulfonyl-1H-indoles: 5-HT6 Receptor Antagonists with Procognitive and Antidepressant-Like Properties” (ACS Med Chem Lett, 2016).
Active and inactive are the calls of the source. The rule behind the calls is not given here.

Tests used:
[1] = system: Rattus norvegicus; assay: Antianxietic activity in Wistar rat assessed as increase in number of shocks accepted at 0.1 to 1 mg/kg, ip measured for 5 mins by Vogel conflict drinking test; format: functional, organism-based
[2] = target: Alpha-2C adrenergic receptor (Homo sapiens) (UniProt P18825); assay: Displacement of [3H]RX 821002 from human recombinant adrenergic alpha 2C receptor expressed in CHO cells after 60 mins by scintillation counting; format: cell-based
[3] = target: Adrenergic receptor alpha-1 (Rattus norvegicus) (UniProt P15823+P23944+P43140); assay: Displacement of [3H]prazosin from rat cerebral cortex adrenergic alpha 1 receptor after 60 mins by scintillation counting
[4] = system: Rattus norvegicus; assay: Cognitive enhancing effect in ip dosed Sprague-Dawley rat assessed as reversal of PCP induced memory deficit administered 1 hour and 15 mins before familiarization phase by novel object recognition test; format: functional; conditions: for minimal effective dose: read-out: MED
How it was run: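 Memory deficit induced with PCP in rats. Test and reference agents were given i.p., and the reversal of the deficit in novel-object recognition was scored. Data are mean ± SEM, n = 7–12 animals per group, compared against the vehicle and PCP groups.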

[5] = system: Rattus norvegicus; assay: Antidepressant activity in Sprague-Dawley rat assessed as reduction in immobility time at 0.3 mg/kg, ip adminstered 60 mins prior to testing measured for 5 mins by forced swimming test; format: functional, organism-based
How it was run: (§1)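 Modified forced swim test in rats with i.p. dosing. Immobility time and climbing time were scored. Data are mean ± SEM, n = 7–8 animals per group, compared against the vehicle-treated group.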

[6] = organism: Homo sapiens; assay: Selectivity ratio of Ki for human D2L receptor expressed in HEK293 cells to Ki for human 5-HT6 receptor expressed in HEK293 cells; format: cell-based
[7] = system: Rattus norvegicus; assay: Antianxietic activity in Wistar rat assessed as increase in number of licks accepted at 0.1 to 1 mg/kg, ip measured for 5 mins by Vogel conflict drinking test; format: functional, organism-based
[8] = target: Voltage-gated inwardly rectifying potassium channel KCNH2 (Homo sapiens, UniProt Q12809); assay: Displacement of [3H]Dofetilide from human recombinant ERG expressed in HEK293 cells at 10 to 50 uM after 60 mins by scintillation counting; format: cell-based; conditions: hek293, 1 h
[9] = organism: Homo sapiens; assay: Selectivity ratio of Ki for human 5-HT7B receptor expressed in HEK293 cells to Ki for human 5-HT6 receptor expressed in HEK293 cells; format: cell-based
[10] = system: Rattus norvegicus; assay: Antianxietic activity in Wistar rat assessed as increase in number of shocks accepted at 0.3 to 3 mg/kg, ip measured for 5 mins by Vogel conflict drinking test; format: functional, organism-based
[11] = system: Rattus norvegicus; assay: Antidepressant activity in Sprague-Dawley rat assessed as increase in climbing time at 0.1 mg/kg, ip adminstered 60 mins prior to testing measured for 5 mins by forced swimming test; format: functional, organism-based; how it was run: as §1
[12] = target: Muscarinic acetylcholine receptor M5 (Homo sapiens) (UniProt P08912); assay: Displacement of [3H]4-DAMP from human recombinant muscarinic M5 receptor expressed in CHO cells after 60 mins by scintillation counting; format: cell-based
[13] = system: Rattus norvegicus; assay: Antidepressant activity in Sprague-Dawley rat assessed as reduction in immobility time at 0.1 mg/kg, ip adminstered 60 mins prior to testing measured for 5 mins by forced swimming test; format: functional, organism-based; how it was run: as §1
[14] = system: Rattus norvegicus; assay: Antianxietic activity in Wistar rat assessed as increase in number of licks accepted at 0.3 to 3 mg/kg, ip measured for 5 mins by Vogel conflict drinking test; format: functional, organism-based

Chain of Voltage-gated inwardly rectifying potassium channel KCNH2 (Q12809 whole entry): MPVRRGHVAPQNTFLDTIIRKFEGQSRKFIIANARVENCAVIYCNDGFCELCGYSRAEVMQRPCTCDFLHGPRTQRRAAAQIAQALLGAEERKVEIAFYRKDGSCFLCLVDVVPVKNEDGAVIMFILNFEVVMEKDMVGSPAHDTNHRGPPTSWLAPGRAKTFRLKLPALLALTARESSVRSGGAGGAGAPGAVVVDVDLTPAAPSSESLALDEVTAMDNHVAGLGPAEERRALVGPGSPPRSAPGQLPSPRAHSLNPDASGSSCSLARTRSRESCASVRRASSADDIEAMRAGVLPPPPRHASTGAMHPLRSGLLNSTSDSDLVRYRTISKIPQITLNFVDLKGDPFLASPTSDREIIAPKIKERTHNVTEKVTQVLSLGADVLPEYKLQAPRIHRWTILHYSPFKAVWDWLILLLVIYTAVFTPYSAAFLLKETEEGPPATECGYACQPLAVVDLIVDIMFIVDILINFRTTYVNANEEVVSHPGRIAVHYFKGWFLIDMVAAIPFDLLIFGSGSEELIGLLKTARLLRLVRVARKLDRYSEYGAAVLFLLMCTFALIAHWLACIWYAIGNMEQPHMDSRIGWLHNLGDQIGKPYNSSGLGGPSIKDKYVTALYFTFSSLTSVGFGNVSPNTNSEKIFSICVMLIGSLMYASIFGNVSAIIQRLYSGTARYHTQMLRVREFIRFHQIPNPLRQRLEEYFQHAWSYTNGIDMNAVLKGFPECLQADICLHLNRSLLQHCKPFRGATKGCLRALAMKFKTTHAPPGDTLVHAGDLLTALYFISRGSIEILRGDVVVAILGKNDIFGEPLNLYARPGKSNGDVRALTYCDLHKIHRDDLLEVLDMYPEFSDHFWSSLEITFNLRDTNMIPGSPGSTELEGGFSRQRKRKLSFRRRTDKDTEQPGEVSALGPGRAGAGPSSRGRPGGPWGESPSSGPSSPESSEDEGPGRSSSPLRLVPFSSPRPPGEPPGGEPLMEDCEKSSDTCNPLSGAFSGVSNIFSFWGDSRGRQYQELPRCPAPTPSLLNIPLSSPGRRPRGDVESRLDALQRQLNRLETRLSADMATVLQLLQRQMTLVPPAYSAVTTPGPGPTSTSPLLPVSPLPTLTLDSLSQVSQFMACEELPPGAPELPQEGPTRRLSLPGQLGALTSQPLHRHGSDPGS
Chain of Alpha-2C adrenergic receptor (Homo sapiens) (P18825 whole entry): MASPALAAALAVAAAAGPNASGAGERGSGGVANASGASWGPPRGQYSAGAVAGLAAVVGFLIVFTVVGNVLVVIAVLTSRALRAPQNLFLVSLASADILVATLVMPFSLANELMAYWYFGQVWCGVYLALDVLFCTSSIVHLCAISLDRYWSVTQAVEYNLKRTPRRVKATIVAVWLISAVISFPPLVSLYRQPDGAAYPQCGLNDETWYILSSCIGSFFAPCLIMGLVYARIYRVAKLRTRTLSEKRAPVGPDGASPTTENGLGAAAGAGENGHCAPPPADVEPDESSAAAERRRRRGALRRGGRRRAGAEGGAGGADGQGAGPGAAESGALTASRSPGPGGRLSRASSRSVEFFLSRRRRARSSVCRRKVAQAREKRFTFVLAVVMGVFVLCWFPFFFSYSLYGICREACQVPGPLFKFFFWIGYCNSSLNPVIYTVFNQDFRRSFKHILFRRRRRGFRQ
Chain of Muscarinic acetylcholine receptor M5 (Homo sapiens) (P08912 whole entry): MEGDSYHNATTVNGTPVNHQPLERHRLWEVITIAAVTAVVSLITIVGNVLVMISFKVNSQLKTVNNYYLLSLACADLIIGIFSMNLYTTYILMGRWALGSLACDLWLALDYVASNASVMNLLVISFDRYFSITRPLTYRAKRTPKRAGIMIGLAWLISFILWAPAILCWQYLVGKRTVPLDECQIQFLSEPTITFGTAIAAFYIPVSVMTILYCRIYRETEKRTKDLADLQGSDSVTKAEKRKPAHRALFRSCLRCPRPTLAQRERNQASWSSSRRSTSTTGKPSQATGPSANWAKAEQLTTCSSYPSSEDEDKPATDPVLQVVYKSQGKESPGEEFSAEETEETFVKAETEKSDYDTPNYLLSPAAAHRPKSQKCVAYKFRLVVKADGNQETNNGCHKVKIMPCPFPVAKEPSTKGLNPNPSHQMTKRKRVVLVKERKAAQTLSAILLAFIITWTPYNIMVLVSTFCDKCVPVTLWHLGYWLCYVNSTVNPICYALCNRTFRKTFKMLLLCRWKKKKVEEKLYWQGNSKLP

SMILES | Activity [1] | inhibition [2] [%] | inhibition [3] [%] | Activity [4] | minimal effective dose [4] [mg/kg] | Activity [5] | Ratio Ki [6] | Activity [7] | inhibition (INH) [8] | Ratio Ki [9] | Activity [10] | Activity [11] | inhibition [12] [%] | Activity [13] | Activity [14]
COc1ccc2c(c1)c(C1=CCNCC1)cn2S(=O)(=O)c1ccc2cccnc2c1 | inactive | 18 | 41 | Dose-dependent effect | 1 | Active | 70 | inactive | Not Active | 70 |  |  |  |  | 
COc1ccc2c(c1)c(C1=CCNCC1)cn2S(=O)(=O)c1cncc2ccccc12 |  | 21 | 40 | Dose-dependent effect | 1 | Active | 70 |  | Not Active | 70 | inactive | Active | 3 | Active | inactive
